The results in this text go back to ChEMBL document CHEMBL4038303, “Simultaneous Drug Targeting of the Promoter MYC G-Quadruplex and BCL2 i-Motif in Diffuse Large B-Cell Lymphoma Delays Tumor Growth” (J Med Chem, 2017).

Active and inactive are the calls of the source. The rule behind the calls is not given here.

As usually defined, the TGI is the reduction of tumour growth relative to the control group.

The test system of data set [1] is Mus musculus. In words: Toxicity in scid mouse xenografted with human U2932 cells assessed as change in body weight at 10 mg/kg, ip administered for 5 consecutive days in presence of CPA and NSC-338258. The data set is classed as organism-based. Conditions: in vivo. The procedure, abridged: (§1)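 SCID mice (6−8 weeks, female or male, serum immunoglobulin ≤20 μg/mL by ELISA) implanted subcutaneously in left flank with 10 × 10^6 U2932 cells in 100 μL saline; pair-matched by tumor volume; dosed ip daily for 5 days; controls received all compound diluents; tumor volume a2 × b/2; outliers by Grubbs' test; two-tailed t test with Šidák–Bonferroni correction.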
(In xenograft studies the graft and the host belong to different species.)

Data set [2] concerns Mus musculus. In words: Reduction in Myc mRNA level in tumor of SCID mouse xenografted with human U2932 cells at 10 mg/kg, ip administered for 5 consecutive days cotreated with CPA and NSC-338258 by qPCR method. The data set is classed as functional, organism-based. The procedure, abridged:
(§2)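 Tumors from U2932 xenograft SCID mice given ip treatment daily for 5 days were harvested. Total RNA was taken from the same tumor preparations used for protein lysates, and MYC or BCL2 mRNA was quantified by TaqMan qPCR normalized to TBP. Comparisons were made with diluent-treated mice or CPA-only mice.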

The species named for data set [3] is Homo sapiens. In words: Binding affinity to BLC2 i-motif promoter DNA in human VAL BCL2 and MYC translocation-positive cells assessed as downregulation of BCL2 protein levels at 1 to 3 uM after 24 hrs by Western blot analysis. In a few lines:
(§3)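 Cell lines treated 24 h with compound up to 3 μM, with untreated and DMSO-treated controls. Lysates (20 μg total protein) probed by Western blot for BCL2 or MYC with antibodies at 1:1000; actin as loading control. Blots representative of triplicate experiments.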
In general terms: A western blot detects proteins with antibodies after separation by electrophoresis.

Data set [4] has as its system Mus musculus. The data set can be described thus: Toxicity in scid mouse xenografted with human U2932 cells assessed as change in body weight at 10 mg/kg, ip administered for 5 consecutive days in presence of CPA. The class given is organism-based. The following applies: in vivo. The procedure, abridged:
as §1

The species entered for data set [5] is Homo sapiens. The data set can be described thus: Stabilization of BCL2 i-motif promoter DNA in BCL2 and MYC translocation-positive human VAL cells assessed as potentiation of CPA-induced apoptosis by measuring increase in caspase-3 activity at 3 uM after 24 hrs in presence of NSC-338258 by AFC based fluorescence assay (reference value: 30%).
Data set [6] is filed under the species Homo sapiens. In words: Stabilization of BCL2 i-motif promoter DNA in BCL2 translocation-positive human SUDHL4 cells assessed as potentiation of CPA-induced apoptosis by measuring increase in caspase-3 activity at 3 uM after 24 hrs in presence of NSC-338258 by AFC based fluorescence assay (reference value: 30%).
For data set [7], the species on record is Homo sapiens. In words: Binding affinity to c-myc G-quadruplex DNA in MYC translocation-positive and BCL2 amplification-positive human U2932 cells assessed as downregulation of MYC mRNA levels up to 3 uM after 24 hrs by qPCR method relative to control. In a few lines: (§4)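 DLBCL lines grown in RPMI with 10% FBS (SUDHL4 15% FBS) and penicillin/streptomycin. Cells exposed for 24 h to rising concentrations up to 3 μM; DMSO as vehicle control. Total RNA isolated, target mRNA measured by TaqMan real-time qPCR, normalized to TBP and expressed relative to untreated cells; triplicate experiments, two-tailed t test.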

Data set [8] concerns U2932. The data set can be described thus: Potentiation of CPA-induced antitumor activity against human U2932 cells xenografted in SCID mouse assessed as tumor growth inhibition at 10 mg/kg, ip for 5 days cotreated with 7.5 mg/kg NSC-338258 measured on day 15 post first treatment (reference value: 44%). The class given is functional. In a few lines:
(§5)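 U2932 DLBCL cells (10 × 10^6 in 100 μL sterile saline, viability >91%) injected subcutaneously into left flank of SCID mice (6−8 weeks, immunoglobulin ≤20 μg/mL). Mice pair-matched by tumor volume. Drugs given ip daily for 5 days, CPA 30 mg/kg; controls received all diluents. Tumor volume = a2 × b/2 (a smallest, b largest diameter); n = 5−8; Grubbs' test for outliers.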

For data set [9], the system named is Mus musculus. In words: Reduction in Bcl2 mRNA level in tumor of SCID mouse xenografted with human U2932 cells at 10 mg/kg, ip administered for 5 consecutive days cotreated with CPA and NSC-338258 by qPCR method. The class given is functional, organism-based. The procedure, abridged: as §2
The species named for data set [10] is Homo sapiens. In words: Stabilization of BCL2 i-motif promoter DNA in BCL2 and MYC translocation-positive human VAL cells assessed as potentiation of CPA-induced cytotoxicity by measuring fold reduction in CPA IC50 at 2 to 3 uM after 96 hrs by MTS assay. In a few lines:
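MTS viability assay. 100 000 cells incubated 96 h with increasing CPA alone or with ligand (1−3 μM). Viability expressed relative to untreated cells. CPA IC50 fitted by Boltzmann sigmoidal equation with variable slope, and fold change in IC50 taken from the fitted values.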
On the technique in general: Tetrazolium assays rely on reduction of a dye to a coloured formazan, in cell work by metabolically active cells.

The test system of another data set is HT. In words: Down regulation of BLC2 mRNA level in human HT cells up to 3 uM after 24 hrs by qPCR method. The class given is functional, cell-based. The procedure, abridged:
as §4

The species named for data set [11] is Homo sapiens. In words: Stabilization of BCL2 i-motif promoter DNA in MYC translocation-positive and BCL2 amplification-positive human U2932 cells assessed as potentiation of CPA-induced apoptosis by measuring increase in caspase-3 activity at 3 uM after 24 hrs in presence of NSC-338258 by AFC based fluorescence assay (reference value: 30%).
The species entered for data set [12] is Homo sapiens. The data set can be described thus: Binding affinity to BLC2 i-motif promoter DNA in MYC translocation-positive and BCL2 amplification-positive human U2932 cells assessed as downregulation of Bcl2 mRNA levels at 1 to 3 uM after 24 hrs by qPCR method relative to control. The procedure, abridged: as §4
For data set [13], the species on record is Homo sapiens. In words: Binding affinity to c-myc G-quadruplex DNA in human HT cells assessed as downregulation of MYC protein levels up to 3 uM after 24 hrs by Western blot analysis. The class given is cell-based. The procedure, abridged:
as §3

Data set [14] has as its system U2932. The data set can be described thus: Potentiation of CPA-induced antitumor activity against human U2932 cells xenografted in SCID mouse assessed as reduction in tumor burden AUC at 10 mg/kg, ip for 5 days cotreated with 5 to 7.5 mg/kg NSC-338258 measured on day 9 to 15 post first treatment. The data set is classed as functional, organism-based. The procedure, abridged:
as §5

Data set [15] is filed under the species Homo sapiens. The data set can be described thus: Binding affinity to BLC2 i-motif promoter DNA in human SUDHL4 BCL2 translocation-positive cells assessed as downregulation of BCL2 protein levels at 1 to 3 uM after 24 hrs by Western blot analysis. In a few lines:
as §3

The species entered for data set [16] is Homo sapiens. In words: Binding affinity to c-myc G-quadruplex DNA in BCL2 translocation-positive human SUDHL4 cells assessed as downregulation of MYC mRNA levels up to 3 uM after 24 hrs by qPCR method relative to control. The procedure, abridged:
as §4

The test system of data set [17] is U2932. In words: Potentiation of CPA-induced antitumor activity against human U2932 cells xenografted in SCID mouse assessed as tumor growth inhibition at 10 mg/kg, ip for 5 days cotreated with 7.5 mg/kg NSC-338258 measured on day 12 post first treatment (reference value: 67%). The data set is classed as functional. The procedure, abridged: as §5
Data set [18] deals with U2932. In words: Antitumor activity against human U2932 cells xenografted in SCID mouse assessed as reduction in tumor burden at 10 mg/kg, ip for 5 days cotreated with 5 to 7.5 mg/kg NSC-338258 measured on day 9 to 15 post first treatment.
Data set [19] is filed under the species Homo sapiens. In words: Binding affinity to BLC2 i-motif promoter DNA in BCL2 and MYC translocation-positive human VAL cells assessed as downregulation of Bcl2 mRNA levels at 1 to 3 uM after 24 hrs by qPCR method relative to control. In a few lines: as §4
Data set [20] is filed under the species Homo sapiens. The data set can be described thus: Binding affinity to BLC2 i-motif promoter DNA in human U2932 MYC translocation-positive and BCL2 amplification-positive cells assessed as downregulation of BCL2 protein levels at 1 to 3 uM after 24 hrs by Western blot analysis. The procedure, abridged:
as §3

For data set [21], the system named is U2932. The data set can be described thus: Potentiation of CPA-induced antitumor activity against human U2932 cells xenografted in SCID mouse assessed as tumor growth inhibition at 10 mg/kg, ip for 5 days cotreated with 7.5 mg/kg NSC-338258 measured on day 9 post first treatment (reference value: 50%). The data set is classed as functional. The procedure, abridged:
as §5

The species named for data set [22] is Homo sapiens. In words: Binding affinity to BLC2 i-motif promoter DNA in BCL2 translocation-positive human SUDHL4 cells assessed as downregulation of Bcl2 mRNA levels at 1 to 3 uM after 24 hrs by qPCR method. In a few lines: as §4

Consider `COc1ccc2c(c1)CN([C@@H](C)[C@H]1CC[C@H]3[C@@H]4CC[C@H]5C[C@@H](O)CC[C@]5(C)[C@H]4CC[C@]13C)CO2`, for which the Activity result in the data set on Mus musculus [1] is “Non-Toxic”; in the data set with Mus musculus [4], “Non-Toxic”; in the data set filed under Homo sapiens [5] it was 100%; in the data set filed under Homo sapiens [6], 100%; in the data set listed under Homo sapiens [11] it was 100%; in the data set filed under Homo sapiens [12] it was 11 to 37%. Besides, the Activity in the data set filed under Homo sapiens [19] and in the data set filed under Homo sapiens [22] was 11 to 37% each time. In addition, the outcome in the data set with Mus musculus [2], in the data set listed under Homo sapiens [3], in the data set on Mus musculus [9], in the data set with U2932 [14], in the data set listed under Homo sapiens [15] and in the data set filed under Homo sapiens [20] was Active. The result in the data set filed under Homo sapiens [7], in the data set with HT, in the data set filed under Homo sapiens [13], in the data set filed under Homo sapiens [16] and with U2932 [18] was inactive. Also, the TGI in the data set with U2932 [8] is on record as 37%; in the data set with U2932 [17] it was 46%; in the data set with U2932 [21], 50%. In addition, the fold change (FC) in the data set filed under Homo sapiens [10] stood at 1.7.
